Measured values collected from several papers.
Protocols differ between the studies behind these lines.
FLT3: Receptor-type tyrosine-protein kinase FLT3 (FLT3, Homo sapiens, UniProt P36888)
DHFR: Dihydrofolate reductase (DHFR, Homo sapiens, UniProt P00374)
Aldo-keto reductase family 1 member B1: Aldo-keto reductase family 1 member B1 (Bos taurus, UniProt P16116)

CC(C)(C(=O)O)C1=C/C(=C\c2ccc(-c3ccccc3)cc2)c2ccc(F)cc21
IC50 (Prostaglandin G/H synthase 1 (PTGS1, Homo sapiens, UniProt P23219); enzyme activity in cells, inhibitor): 1300 nM

c1ccc(-c2ccccc2Nc2nccc(NC3CCCCC3)n2)cc1
IC50 (FLT3; enzyme activity, inhibitor): > 13000 nM

N#Cc1ccc(Cn2ccc3c4c(N)nc(N)nc4ccc32)cc1
IC50 (DHFR; enzyme activity, inhibitor): 6.8 nM

Cc1ccc2nc(-c3ccc(Cl)cc3)n(Cc3ccccc3)c2c1
IC50 (DHFR; enzyme activity, inhibitor): 2350 nM

O=C(Oc1nsnc1N1CCC2CCCCC2C1)N1CCCCC1 (stereo not shown)
IC50 (Fatty-acid amide hydrolase 1 (FAAH, Homo sapiens, UniProt O00519); enzyme activity, inhibitor; cell membranes): 31 nM

COC(=O)c1cccc(-c2cccc(Nc3nccc(NC4CCCCC4)n3)c2)c1
IC50 (FLT3; enzyme activity, inhibitor): 13300 nM

O=C(Nc1ccccc1C=NNS(=O)(=O)c1ccc2ccccc2c1)c1ccc([N+](=O)[O-])cc1
IC50 (UDP-N-acetylmuramate--L-alanine ligase (murC, Escherichia coli K-12, UniProt P17952); enzyme activity, inhibitor, absorbance): 27000 nM

CC[C@H](C)[C@H](NC(C)=O)C(=O)N[C@@H](CCC(=O)O)C(=O)N[C@H](C(=O)N[C@H](C=O)CC(=O)O)[C@@H](C)O
IC50 (Caspase-4 (CASP4, Homo sapiens, UniProt P49662); enzyme activity, inhibitor): 784 nM

CCCC[C@@H](C(=O)N[C@@H](CC(=O)O)C(=O)N(C)[C@@H](Cc1ccccc1)C(N)=O)N(C)C(=O)[C@H](Cc1c[nH]c2ccccc12)NC(=O)CNC(=O)[C@H](Cc1ccc(O)cc1)NC(=O)[C@H](C)NC(=O)[C@@H](CCC(=O)O)NC(=O)CN1CCN(CC(=O)O)CCN(CC(=O)O)CCN(CC(=O)O)CC1
IC50 (Gastrin/cholecystokinin type B receptor (CCKBR, Homo sapiens, UniProt P32239); ligand displacement, radioligand): 4.98 nM

c1ccc(-c2ccc(Nc3nccc(NC4CCCCC4)n3)cc2)nc1
IC50 (FLT3; enzyme activity, inhibitor): 1880 nM

CC1=C(/C=C/C(C)=C/C=C/C(C)=C/C=O)C(C)(C)CCC1
IC50 (Prothrombin (F2, Bos taurus, UniProt P00735); enzyme activity, inhibitor, fluorescence): 74 µg/mL

CC(C)(C)Nc1ccnc(Nc2cccc(-c3cccnc3)c2)n1
IC50 (FLT3; enzyme activity, inhibitor): 13 nM

O=C(Nc1ccc(Br)cc1)N1CCC(n2c(=O)[nH]c3c(Br)cccc32)CC1
IC50 (Formamidopyrimidine-DNA glycosylase (Escherichia coli, UniProt P05523); enzyme activity, inhibitor): > 100000 nM

CC(C)Nc1ccnc(Nc2ccc(-c3ccccc3)cc2)n1
IC50 (FLT3; enzyme activity, inhibitor): 15000 nM

CCN(CC)CCCC[C@H](NC(=O)[C@H](CC(C)C)NC(=O)[C@H](C)NC(=O)[C@H](Cc1ccccc1)NC(=O)c1ccc(C(C)(C)C)cc1)C(=O)N[C@@H](CO)C(=O)OC
IC50 (Chromodomain Y-like protein 2 (CDYL2, Homo sapiens, UniProt Q8N8U2); ligand displacement, TR-FRET): 85 nM

Cc1ccc(NC(=O)c2ccc(C)c(C(F)(F)F)c2)cc1C#Cc1nn(C2CCC(O)CC2)c2ncnc(N)c12 (stereo not shown)
IC50 (Tyrosine-protein kinase receptor TYRO3 (TYRO3, Homo sapiens, UniProt Q06418); enzyme activity, inhibitor, radiometric): 351 nM

Cc1ccc(C(=O)Nc2ccc(Oc3cc4cnn(C)c4cc3-c3cn[nH]c3)c(F)c2)c(=O)n1-c1ccc(F)cc1
IC50 (FLT3; enzyme activity, inhibitor, radiometric): 31 nM

CN(C)CC#Cc1ccc2[nH]c3c(c2c1)-c1nc(N)ncc1CCC3
IC50 (Serine/threonine-protein kinase ULK3 (ULK3, Homo sapiens, UniProt Q6PHR2); enzyme activity, inhibitor, radiometric): > 10000 nM

CC(=N/N=c1\scc(-c2ccc(Br)cc2)n1-c1ccccc1C)C12CC3CC(CC(C3)C1)C2
IC50 (Aldo-keto reductase family 1 member B1; enzyme activity, inhibitor, absorbance): 10200 nM

c1cc(Nc2nccc(NC3CCCCC3)n2)cc(-c2cc[nH]n2)c1
IC50 (FLT3; enzyme activity, inhibitor): 96 nM

C/C(=N/N=c1/scc(-c2ccc(Br)cc2)n1-c1c(C)cccc1C)c1ccc2c(c1)OCCO2
IC50 (Aldo-keto reductase family 1 member B1; enzyme activity, inhibitor, absorbance): 3140 nM

NNC(c1nnnn1CC(c1ccccc1)c1ccccc1)C1CCCCC1 (stereo not shown)
IC50 (Endothiapepsin (EAPA, Cryphonectria parasitica, UniProt P11838); enzyme activity, inhibitor, fluorescence): 96800 nM
